High-throughput results as filed in PubChem.
Most compounds without a hit are left out; they make up all but 4.1% or so of the library.
Efflux pump inh: antifungal efflux pump inhibition, Nile Red retention; inhibition, % at 10 µM; S. cerevisiae Candida pump triplex; AID 485275; 330,000 compounds, 0.44% hits;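 active = plate passing quality check with inhibition over a set limit, or well fluorescence over plate mean plus 4 SD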;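 also: Nile Red retained in pooled yeast measured as flow cytometry median fluorescence; higher means more Nile Red kept so more efflux inhibition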
Tb MetRS inh: blocks T. brucei methionyl-tRNA synthetase activity; purified T. brucei MetRS, ATP depletion, Kinase-Glo luminescence; inhibition, % at 11.9 µM; 360,000 compounds, 0.4% hits; AID 624268;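 active = inhibition above a per-plate cutoff of the control wells' mean inhibition plus 3 SD, cut at about 5.5% in these data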
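Test system: purified T. brucei MetRS enzyme. Also added: ATP, methionine and E. coli bulk tRNA substrates. Compound: 11.9 µM single point. Schedule: 15 min enzyme-compound preincubation, 2 h reaction, 10 min detection, 25 °C. Signal: luciferase luminescence of residual ATP, Kinase-Glo. Evaluation: percent inhibition versus plate control medians. Controls: DMSO wells, low control.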
TAG inh: triacylglycerol accumulation inhibition; H9c2 cells, Nile Red lipid (TAG) fluorescence; cells loaded with 200 µM oleic acid; AID 651582; inhibition, % at 12.5 µM; 230,000 compounds, 0.66% hits;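 active = pattern-corrected inhibition of lipid staining of at least 50% with the nuclear-stain viability signal not falling by more than 50%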
AHR activator: activates the human aryl hydrocarbon receptor; P35869; AHR-responsive luciferase reporter cells, luminescence; activation, % at 5 µM; 320,000 compounds, 2.5% hits; AID 2796; in the data active = activation above about 47%
SMARCA2 activ: SMARCA2 function activation, primary screen. activation, % at 9.1 µM. MG213 cells, MMTV-luciferase reporter, dexamethasone, overnight. AID 652017. 370,000 compounds, 1% hits; in the data active = activation above about 7.8%
Each line names hits and unclear results; the compound was inactive in the other large screens.

C=CCOc1cccc(C(=O)Nc2ncn[nH]2)c1	AHR activator 58
N#CCC[C@@H]1CC[C@]2(CCCN(S(=O)(=O)C3CCCCC3)C2)O1	none (no result: Efflux pump inh, Tb MetRS inh, TAG inh, AHR activator)
COc1ccc(OC)c(NC(=O)c2cnc3n(c2=O)CCS3)c1	AHR activator 50
Cc1ccc(C(=O)N/N=C(/CC(=O)c2cccs2)C(F)(F)F)cc1	AHR activator 62 (no result: TAG inh)
COCCNC(=O)c1cc2c3ccccc3n(C)c2s1	AHR activator 49 (no result: TAG inh)
O=C(Nc1nc2c(ccc3ccccc32)s1)c1ccco1	AHR activator 66
CCN(CC)C(=O)CC[C@@H]1CC[C@]2(CCCN(C(=O)C(C)(C)C)C2)O1	none (no result: Efflux pump inh, Tb MetRS inh, TAG inh, AHR activator)
CCc1n[nH]c(=S)n1/N=C/c1ccccc1OCc1ccc(Cl)cc1	AHR activator 66
CC1=NN(c2ccccc2)C(=O)/C1=C/c1c(O)n(-c2ccc(F)c(Cl)c2)[nH]c1=O	AHR activator 49.4 (no result: Tb MetRS inh, TAG inh, SMARCA2 activ)
S=C(NCc1ccccc1)Nc1ccc(Oc2ccccc2)cc1	AHR activator 74
COc1ccc(OC)c(CN2C(=O)c3ccnn3CC2(C)c2nnnn2C2CCCC2)c1 (centres undefined)	none (no result: Efflux pump inh, Tb MetRS inh, TAG inh, AHR activator)
O=C(Nc1cnc2ccccc2c1)c1cccnc1	none
COc1cccc(NC2=C(NCCO)C(=O)c3ccccc3C2=O)c1	none
O=C(Nc1ccc2ccccc2c1)c1cccc([N+](=O)[O-])c1	AHR activator 68 (no result: TAG inh)
CC1=NN(C(N)=S)C(=O)C1N=Nc1ccccc1[N+](=O)[O-] (centres undefined)	none (no result: Efflux pump inh, AHR activator)
COc1ccccc1C(=O)Nc1cc(Cl)ccc1-n1cncn1	AHR activator 49.4
Cc1ccc(C(c2sc3ncnn3c2O)N2CCCCC2)cc1 (centres undefined)	none
C/C(=N\Nc1ccc2nncn2n1)c1ccc(Br)s1	AHR activator 78
CC(=O)Cn1ncc(Br)c(Br)c1=O	TAG inh 61 (no result: Efflux pump inh, AHR activator)
Nc1c(C(=O)Nc2ccc(Br)cc2)sc2nc(-c3ccco3)ccc12	AHR activator 60.4 (no result: TAG inh)
COc1ccccc1NC(=O)CSc1ccc2nnc(-c3cccnc3)n2n1	AHR activator 79
COC(=O)c1cc(-c2ccc(Br)cc2)c2c(=O)n(C)c(=O)n(C)c2n1	none
CCc1ccc(S(=O)(=O)Nc2ccc(-c3ccc4nncn4n3)cc2)s1	none
OC(c1ccccc1)(c1ccccc1)C1CCN(CCCNc2cccc(Br)c2)CC1	none (no result: Efflux pump inh, Tb MetRS inh, TAG inh, AHR activator)
COc1ccc(-c2n[nH]c(=S)n2/N=C/c2cccn2C)cc1	AHR activator 70
COC(=O)[C@]12C[C@H](CC(=O)NCCCCc3ccccc3)C(=O)N(Cc3cccc4ccccc34)C1=C[C@H](C(C)(C)C)O[C@@H]2C	none (no result: Efflux pump inh, Tb MetRS inh, TAG inh, AHR activator)
COc1cccc(NC(=O)CSc2nc3n[nH]c(C)c3c(=N)n2-c2cccc(OC)c2)c1	none
C/C(=N/NC(=O)CC1N=C(Cc2ccccc2)NNC1=O)c1cccnc1 (centres undefined)	AHR activator 62.2
CCOc1ccc(N2CC(=O)N/C2=N\c2nc(C)cc(C)n2)cc1	AHR activator 50
Cc1ccc(/C=N/NC(=O)c2cccc(S(=O)(=O)Nc3ccccc3Cl)c2)s1	AHR activator 53 (no result: TAG inh)
Cc1sc(N/N=C/C=C/c2ccccc2)nc1-c1ccccc1	AHR activator 73.3
CC1=NN(C(N)=S)C(=O)C1N=Nc1ccccc1O (centres undefined)	AHR activator 47.5 (no result: TAG inh)
COc1cccc(NC(=O)c2ccc(NCCCN3CCC(C)CC3)c([N+](=O)[O-])c2)c1	none
Fc1ccc(/C=N/Nc2cc(N3CCOCC3)ncn2)cc1	none
O=C(CSc1nccc(=O)[nH]1)c1c[nH]c2ccccc12	none
CC(C)NC(=O)C(Cc1ccccc1)N1C(=O)c2ccccc2C1=O (centres undefined)	AHR activator 55 (no result: TAG inh)
C[C@@H]1COc2cccc(N3CCSCC3)c2S(=O)(=O)N1C	none (no result: Efflux pump inh, Tb MetRS inh, TAG inh, AHR activator)
N/C(=N\OC(=O)c1ccc([N+](=O)[O-])cc1)c1cccnc1	none
Nn1c(SCC(=O)NC2CCCCC2)nnc1-c1cc(-c2ccccc2)n[nH]1	none (no result: Efflux pump inh, Tb MetRS inh, TAG inh, AHR activator)
